TRPC6 inhibitor – mouse TRPC6 channel inhibition; B-score at 10 µM; hit rate 1.1% among 310,000; HEK293-TRPC6, membrane potential dye, ACh-evoked depolarization; active compounds read low; AID 2553;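 active = B-score under library mean minus 3 SD, initial fluorescence not abnormally high, positive integrated signal ratio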;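 note: B-score derived from integrated fluorescence ratio over the kinetic read; more negative B-score means stronger inhibition of depolarization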
Target sequence (Q61143 whole entry, looked up): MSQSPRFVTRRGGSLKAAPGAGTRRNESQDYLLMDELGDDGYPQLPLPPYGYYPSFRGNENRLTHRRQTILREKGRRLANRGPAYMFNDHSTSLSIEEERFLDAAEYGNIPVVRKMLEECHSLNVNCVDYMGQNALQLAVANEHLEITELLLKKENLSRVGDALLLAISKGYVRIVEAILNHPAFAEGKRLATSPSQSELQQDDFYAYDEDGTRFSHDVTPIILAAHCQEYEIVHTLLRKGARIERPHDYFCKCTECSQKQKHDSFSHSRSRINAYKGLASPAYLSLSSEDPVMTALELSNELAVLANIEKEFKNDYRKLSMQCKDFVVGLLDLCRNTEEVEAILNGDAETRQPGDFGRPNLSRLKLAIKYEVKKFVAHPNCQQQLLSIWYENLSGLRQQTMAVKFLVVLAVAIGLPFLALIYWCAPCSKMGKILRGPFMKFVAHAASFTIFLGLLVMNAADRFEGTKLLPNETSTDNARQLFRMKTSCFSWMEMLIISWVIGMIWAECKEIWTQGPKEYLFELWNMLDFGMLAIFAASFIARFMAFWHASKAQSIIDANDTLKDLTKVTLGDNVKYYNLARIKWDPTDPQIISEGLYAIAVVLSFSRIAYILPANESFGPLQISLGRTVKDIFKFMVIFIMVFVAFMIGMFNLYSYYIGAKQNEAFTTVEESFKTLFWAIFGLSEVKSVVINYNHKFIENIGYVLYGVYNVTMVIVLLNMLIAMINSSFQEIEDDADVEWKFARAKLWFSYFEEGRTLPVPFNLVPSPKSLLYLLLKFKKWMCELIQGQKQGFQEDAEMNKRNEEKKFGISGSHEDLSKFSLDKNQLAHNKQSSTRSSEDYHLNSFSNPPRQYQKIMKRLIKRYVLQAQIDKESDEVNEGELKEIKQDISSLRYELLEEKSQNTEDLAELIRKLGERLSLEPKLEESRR
TRPC4 potent – allosteric potentiators of mouse TRPC4 channel. HEK293 TRPC4beta/mu-opioid, DAMGO EC20, Fluo-4 Ca2+ flux; active compounds read high. B-score at 10 µM. hit rate 0.42% among 310,000. AID 2227;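 active = B-score of calcium response area above 5 SD of library B-scores, with initial fluorescence ratio within 5 SD of library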;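 note: B-score of integrated fluorescence ratio over time as area under calcium response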
TRPC6 activator – activates the mouse TRPC6 cation channel; Q61143; HEK293-TRPC6 membrane potential dye fluorescence; active compounds read high; B-score at 10 µM; hit rate 0.13% among 310,000; AID 2550;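 active = B-score of the integrated fluorescence ratio above library mean plus 3 SD, and starting fluorescence ratio within library mean plus 5 SD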;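 note: higher score means more depolarization so channel activation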
TRPC4 block – inhibitors of mouse TRPC4 channel; hit rate 0.39% among 300,000; Q9QUQ5; HEK293 TRPC4beta/mu-opioid, DAMGO-evoked Fluo4 calcium flux; active compounds read low; B-score at 10 µM;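 active = B-score over 3 SD under the library average, no early fluorescence shift, positive overall ratio signal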
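Assay system: TRPC4beta/mu-opioid receptor HEK293 cell line; compound dosing: single concentration per test compound; detection: Fluo4 Ca2+ flux fluorescence; evaluation: per-well B score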
TRPC4 act – activators of mouse TRPC4 channel; Q9QUQ5; AID 2237; B-score at 10 µM; HEK293 TRPC4beta/mu-opioid, Fluo4 calcium fluorescence; active compounds read high; hit rate 0.49% among 310,000;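 active = B-score above 5 SD of library B-scores, and initial fluorescence ratio not above library mean plus 5 SD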;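 note: positive B-score marks a calcium rise read as TRPC4 activation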
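Material: HEK293 stable line with TRPC4beta plus mu-opioid receptor; technique: Fluo4 calcium-sensitive dye fluorescence, kinetic, 1 Hz baseline; timing: Fluo4 dye loading 45 min at room temperature, 110 s recording; controls: assay buffer as low control, maximal DAMGO as high control; read-out: integrated baseline-normalised fluorescence ratio, converted to per-well B score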
An asterisk follows results filed as active; i = inactive; . = no result given. Most compounds without a hit are left out; they make up all but 2.3% or so of the library.

SMILES	TRPC6 inhibitor	TRPC4 potent	TRPC6 activator	TRPC4 block	TRPC4 act
CCOC(=O)C1(CCOc2ccccc2)CCN(Cc2ccc(NC(C)=O)cc2)CC1	i	i	i	i	83*
O=C(O)C1=C[C@@H](C2CCCCC2)C[C@@H](OCc2ccc(CO)cc2)O1	i	i	i	i	i
CN1CCN(/N=C/c2nc(-c3ccccc3)n3ccccc23)CC1	i	i	i	i	i
COc1cc(CN2CCN(C(=O)CC(C)C)CC2)cc(OC)c1O	i	i	i	i	i
O=C1CCCc2ccccc2N1Cc1ccccc1	i	i	i	i	i
Cc1ccc(SCCCCN2CCNCC2)cc1	i	13*	i	i	i
O=C(N/N=C/c1cccc2ccccc12)c1ccccc1Cl	i	10*	i	i	i
CCCCOc1ccc(CSC(CC(=O)O)C(=O)O)cc1 (stereo unspecified)	i	i	i	i	i
CN(C)CCOC(=O)c1sc2ccccc2c1Cl	i	i	i	i	92*
Cc1cccc(NC(=S)NCC(c2ccccc2)N(C)C)c1 (stereo unspecified)	i	i	i	i	231*
CCOC(=O)c1c(-c2ccccc2)csc1NC(=O)/C(C#N)=C/c1ccc(OC)c(OC)c1	i	i	i	i	i
CCCN(CCC)CCCNS(=O)(=O)c1ccc2c(c1)oc(=O)n2C	i	i	i	i	56*
CNCC(C)COc1ccccc1OCc1ccccc1 (stereo unspecified)	i	i	i	-6*	i
CSCC[C@H](NC(=O)N1CCn2c1nc1ccccc12)C(=O)NCc1ccc(C)cc1	i	43*	i	i	i
CCCCC(=O)Nc1ccc(N2CCCC2)cc1	i	i	i	i	i
Cc1nc(NC(=O)CSc2ccc(-c3nc4ccccc4[nH]3)cn2)sc1C	i	i	i	i	i
N=c1oc2ccc(Cl)cc2cc1C(=O)NC1CCCCCC1	i	18*	i	i	i
CCN1CCN(C(=O)c2cc(-c3ccc(Cl)s3)nc3ccccc23)CC1	i	18*	i	i	i
Cc1ccccc1-c1nc(CSc2nc3c(c(=O)[nH]2)CCC3)c(C)o1	i	i	i	i	i
S=C(Nc1ccc(Oc2ccccc2)cc1)N1CCOCC1	i	i	i	i	i
COc1ccc(F)cc1CSc1nnnn1-c1ccc(O)cc1	i	i	i	-5*	i
Cc1ccc(C(=O)NNC(=S)NC(=O)c2ccccc2)cc1	i	i	i	i	218*
COC(=O)CSc1nnc(-c2sc3cc(OC)ccc3c2Cl)n1C	i	i	i	-6*	i
CCCOc1ccc(CCCN=C(N)N)cc1Cl	i	i	i	i	53*
CCOc1cccc2sc(N(CCCN(C)C)C(=O)c3ccc(S(=O)(=O)N4CCc5ccccc5C4)cc3)nc12	i	i	i	i	i
SMILES	TRPC6 inhibitor	TRPC4 potent	TRPC6 activator	TRPC4 block	TRPC4 act
O=C(CNC(=O)c1ccc(Cl)cc1)Nc1ccc(S(=O)(=O)Nc2ncccn2)cc1	i	i	i	i	i
COc1ccc(C2=NS(=O)(=O)N(C)C(C(=O)NCc3ccccn3)=C2)cc1	i	i	i	i	i
O=C(O)CCC1c2cc3c4cc2OC2Oc5cc6c(cc51)C(CCC(=O)O)c1cc5c7cc1OC(O6)c1cc6cc(c1)Oc1cc(cc(C(=O)O)c1)Oc1cc8cc(c1)C(Oc1cc(c(cc1C5CCC(=O)O)C3CCC(=O)O)OC(O4)c1cc(cc(c1)Oc1cc(cc(C(=O)O)c1)O8)Oc1cc(cc(C(=O)O)c1)Oc1cc(cc2c1)Oc1cc(cc(C(=O)O)c1)O6)O7 (stereo unspecified)	i	i	186*	i	43*
Cc1ccc(C(O)CN2C3=NCCN3c3ccccc32)cc1 (stereo unspecified)	i	i	i	.	i
CCCN=C(Nc1ccc(Cl)cc1)c1cccnc1	i	i	i	i	i
COC(=O)/C=C1\SC(=NC(=O)c2cccc(Cl)c2)NC1=O	i	i	i	-6*	i
COC(=O)c1cc(C(=O)c2c(C)cc3ccccn23)cc([N+](=O)[O-])c1	i	i	i	i	i
CC1CCC(NC(=O)CCn2ccc3cc(S(=O)(=O)N4CCCC4)ccc32)CC1 (stereo unspecified)	i	i	i	i	i
Brc1ccc2[nH]c3c(NCc4ccccn4)ncnc3c2c1	i	i	i	i	61*
O=C(NC1CCN(Cc2ccccc2)CC1)c1ccc(Cl)cc1Cl	i	i	i	i	i
Cc1ncc(CN2CCC(CO)(CCc3ccccc3)CC2)s1	i	i	i	i	73*
Nc1n[nH]c(C2CC2)c1N=Nc1ccc(Cl)cc1	i	i	i	i	i
CCCCn1c2ccccc2c2nnc(SCCN3CCCCC3)nc21	i	i	i	-7*	i
Cc1ccccc1NC(=O)Cn1nnc2ccccc21	i	i	i	i	i
CCOc1ccccc1NC(=O)CSc1nc2ccccc2c(=O)n1CC1CCCO1 (stereo unspecified)	i	i	i	-6*	i
CCCCN(C)CCNC(=O)c1cc2c(-c3cccc(OC)c3)nn(C)c2s1	i	25*	i	i	i
O=C(CSc1nnc(NC(=O)c2ccccc2)s1)NCC1CCCO1 (stereo unspecified)	i	i	i	i	i
CCCCCCOc1ccc(/C(C)=N/NC2=NCCN2)cc1[N+](=O)[O-]	i	i	i	i	i
Clc1ccc(-c2csc3ncnc(NCCN4CCOCC4)c23)cc1	i	i	i	-5*	i
COc1cc(CN2CCN(C(=O)c3cccc4ccccc34)CC2)cc(OC)c1OC	i	i	i	i	i
OC(CNCCc1ccc(C(F)(F)F)cc1)COc1ccc2ccccc2c1 (stereo unspecified)	i	24*	i	i	i
